Assay results from ChEMBL document CHEMBL1127562, “N-substituted spirosuccinimide, spiropyridazine, spiroazetidine, and acetic acid aldose reductase inhibitors derived from isoquinoline-1,3-diones. 2” (J Med Chem, 1994).
Where “and” joins values, the source holds several entries; their conditions need not be identical. Equal values may be shown once. Calls of active or inactive are those of the source. The calls are words filed in the database; no cut-off is given here.

Key:
[1] = target: Aldo-keto reductase family 1 member B1 (Bos taurus) (UniProt P16116); assay: Inhibition of aldose reductase activity in partially purified bovine lens preparation at 10e-5 M
In short: (§1)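 Partially purified bovine lens aldose reductase. Reduction of DL-glyceraldehyde substrate followed spectrophotometrically. Activity expressed as average inhibition at the tested concentrations, 1×10^-5, 1×10^-6, 1×10^-7 and 4×10^-6 M as printed; IC50 in M where given.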

Rattus norvegicus [2] = assay: Tested for in vivo inhibition of galactitol accumulation in the sciatic nerve of galactose-fed rats at the dose of 93.6 (mg/kg/day); type: functional
In short: (§2)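 Rats fed a 20% galactose diet for 4 days, with test compound given in the diet at the stated daily dose (mg/kg/day). Read-out is inhibition of galactitol (polyol) accumulation in sciatic nerve. Values are % inhibition, mean ± SEM of six animals; p < 0.01 unless marked (some p < 0.05). NS = no significant inhibition of polyol accumulation. Tolrestat was the reference standard.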

Rattus norvegicus [3] = assay: Tested for in vivo inhibition of galactitol accumulation in the lens of galactose-fed rats at the dose of 49.3 (mg/kg/day); NS=Not significant; type: functional, organism-based; conditions: Lens of camera-type eye
Rattus norvegicus [4] = assay: Tested for in vivo inhibition of galactitol accumulation in the sciatic nerve of galactose-fed rats at the dose of 49.3 (mg/kg/day); type: functional; in short: as §2
Rattus norvegicus [5] = assay: Tested for in vivo inhibition of galactitol accumulation in the lens of galactose-fed rats at the dose of 93.6 (mg/kg/day); NS=Not significant; type: functional, organism-based; conditions: Lens of camera-type eye
In short: (§3)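 Galactosemic rats were fed 20% galactose for 4 days, with the compound mixed into the diet. […] galactitol accumulation was measured, and activity is given as % inhibition at the stated daily dose (mg/kg/day). Values are mean ± SEM of six animals; p < 0.01 unless indicated. NS means no significant inhibition of polyol accumulation.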

Rattus norvegicus [6] = assay: Tested for in vivo inhibition of galactitol accumulation in the lens of galactose-fed rats at the dose of 25.4 (mg/kg/day); NS=Not significant; type: functional, organism-based; conditions: Lens of camera-type eye
Rattus norvegicus [7] = assay: Tested for in vivo inhibition of galactitol accumulation in the sciatic nerve of galactose-fed rats at the dose of 25.4 (mg/kg/day); type: functional
In short: (§4)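 Rats were given a 20% galactose diet for 4 days, with the test compound administered in the diet. Sciatic nerve galactitol accumulation was measured, and activity is given as % inhibition at the stated daily dose (mg/kg/day). Values are mean ± SEM, n = 6 animals; p < 0.01 unless indicated. NS means no significant inhibition of polyol accumulation.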

Rattus norvegicus [8] = assay: Tested for in vivo inhibition of galactitol accumulation in the lens of galactose-fed rats at the dose of 50.9 (mg/kg/day); type: functional, Lens of camera-type eye
Rattus norvegicus [9] = assay: Tested for in vivo inhibition of galactitol accumulation in the sciatic nerve of galactose-fed rats at the dose of 50.9 (mg/kg/day); type: functional; in short: as §2
Rattus norvegicus [10] = assay: Tested for in vivo inhibition of galactitol accumulation in the lens of galactose-fed rats at the dose of 56.1 (mg/kg/day); type: functional, Lens of camera-type eye; in short: as §3
Rattus norvegicus [11] = assay: Tested for in vivo inhibition of galactitol accumulation in the sciatic nerve of galactose-fed rats at the dose of 56.1 (mg/kg/day); type: functional; in short: as §2
Rattus norvegicus [12] = assay: Tested for in vivo inhibition of galactitol accumulation in the sciatic nerve of galactose-fed rats at the dose of 55.4 (mg/kg/day); type: functional; in short: as §2
Rattus norvegicus [13] = assay: Tested for in vivo inhibition of galactitol accumulation in the lens of galactose-fed rats at the dose of 86.1 (mg/kg/day); type: functional, Lens of camera-type eye; in short: as §3
Rattus norvegicus [14] = assay: Tested for in vivo inhibition of galactitol accumulation in the lens of galactose-fed rats at the dose of 25 (mg/kg/day); type: functional, Lens of camera-type eye
Rattus norvegicus [15] = assay: Tested for in vivo inhibition of galactitol accumulation in the sciatic nerve of galactose-fed rats at the dose of 25 (mg/kg/day); type: functional; in short: as §4
Rattus norvegicus [16] = assay: Tested for in vivo inhibition of galactitol accumulation in the lens of galactose-fed rats at the dose of 10.5 (mg/kg/day); NS=Not significant; type: functional, organism-based; conditions: Lens of camera-type eye
Rattus norvegicus [17] = assay: Tested for in vivo inhibition of galactitol accumulation in the sciatic nerve of galactose-fed rats at the dose of 49 (mg/kg/day); type: functional; in short: as §2
Rattus norvegicus [18] = assay: Tested for in vivo inhibition of galactitol accumulation in the lens of galactose-fed rats at the dose of 49 (mg/kg/day); type: functional, Lens of camera-type eye
[19] = target: Aldo-keto reductase family 1 member B1 (Bos taurus, UniProt P16116); assay: Compound was tested in vitro for inhibition of aldose reductase activity in partially purified bovine lens preparation; in short: as §1
Rattus norvegicus [20] = assay: Tested for in vivo inhibition of galactitol accumulation in the lens of galactose-fed rats; type: functional, organism-based; conditions: Lens of camera-type eye
Rattus norvegicus [21] = assay: Tested for in vivo inhibition of galactitol accumulation in the sciatic nerve of galactose-fed rats; type: functional, organism-based
Rattus norvegicus [22] = assay: Tested for in vivo inhibition of galactitol accumulation in the lens of galactose-fed rats at the dose of 57.2 (mg/kg/day); type: functional, Lens of camera-type eye; in short: as §3
Rattus norvegicus [23] = assay: Tested for in vivo inhibition of galactitol accumulation in the sciatic nerve of galactose-fed rats at the dose of 57.2 (mg/kg/day); type: functional; in short: as §2
Rattus norvegicus [24] = assay: Tested for in vivo inhibition of galactitol accumulation in the sciatic nerve of galactose-fed rats at the dose of 1.0 (mg/kg/day); type: functional; in short: as §4

In the case of `COC(=O)NC(=O)CC1C(=O)N(Cc2nc3cc(C(F)(F)F)ccc3s2)C(=O)c2ccc(F)cc21` (stereo not given), the inhibition [1] is reported as 83%, the Inhibition (Rattus norvegicus [2]) is reported as 59% and the inhibition (Rattus norvegicus [3]) is reported as “inactive”. The Inhibition (Rattus norvegicus [4]) was 39% and the inhibition (Rattus norvegicus [5]) was “inactive”.
For `COC(=O)NC(=O)CC1C(=O)N(Cc2ccc(Br)cc2F)C(=O)c2cc(OC)ccc21` (stereo not given), the inhibition (Rattus norvegicus [6]) was “inactive” and the Inhibition (Rattus norvegicus [7]) was 68%.
`CCC(CC)=NN1C(=O)CC2(C(=O)N(Cc3ccc(Br)cc3F)C(=O)c3ccccc32)C1=O` (stereo not given) was tested, and the inhibition [1] was “inactive”, the Inhibition (Rattus norvegicus [8]) was 71% and the Inhibition (Rattus norvegicus [9]) was 98%.
`NN1C(=O)CC2(C1=O)C(=O)N(Cc1ccc(Br)cc1F)C(=O)c1ccccc12` (stereo not given) was tested, and the inhibition [1] was “inactive”, the Inhibition (Rattus norvegicus [10]) was 82% and the Inhibition (Rattus norvegicus [11]) was 72%.
In the case of `CN1C(=O)CC2(C(=O)N(Cc3ccc(Br)cc3F)C(=O)c3ccccc32)C(=O)N1C` (stereo not given), the inhibition [1] is reported as “inactive” and the Inhibition (Rattus norvegicus [12]) is reported as 76%.
`COC(=O)NC(=O)CC1C(=O)N(C)C(=O)c2ccc(Cl)cc21` (stereo not given) was tested, and the inhibition [1] was 65%, the Inhibition (Rattus norvegicus [13]) was 54% and 81% and the Inhibition (Rattus norvegicus [14]) was 24%. For the same molecule, the Inhibition (Rattus norvegicus [15]) was 53%.
With `CN1C(=O)c2ccc(Cl)cc2C2(CC(=O)N2)C1=O` (stereo not given) the inhibition (Rattus norvegicus [16]) was “inactive”, the Inhibition (Rattus norvegicus [17]) was 87% and the Inhibition (Rattus norvegicus [18]) was 66%.
`O=C1CC2(C(=O)N1)C(=O)N(Cc1ccc(Br)cc1F)C(=O)c1ccccc12` (stereo not given) was tested, and the IC50 [19] was 23 nM, the EC50 (Rattus norvegicus [20]) was 10 mg/kg/day and the ED50 (Rattus norvegicus [21]) was 0.3 mg/kg/day.
With `CC(=O)NN1C(=O)CC2(C(=O)N(Cc3ccc(Br)cc3F)C(=O)c3ccccc32)C1=O` (stereo not given) the inhibition [1] was “inactive”, the Inhibition (Rattus norvegicus [22]) was 25% and the Inhibition (Rattus norvegicus [23]) was 73%.
`CN1C(=O)CC2(C1=O)C(=O)N(Cc1ccc(Br)cc1F)C(=O)c1ccc(F)cc12` (stereo not given) was tested, and the inhibition [1] was “inactive” and the Inhibition (Rattus norvegicus [24]) was 28%.
